The record followed here is ChEMBL document CHEMBL1157857, “Synthesis and antimicrobial of new anthraquinone derivatives incorporating pyrazole moiety” (2010).

Common to all, as to assay type: functional
The test system of assay [1] is Staphylococcus epidermidis. Nature of the assay: Antibacterial activity against Staphylococcus epidermidis at 2 mg/ml after 24 hrs by agar diffusion method. The settings on record: read-out: DIZ. The gist of the method: (§1)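 Bacteria grown on nutrient agar, incubated 24 h; inhibition zone diameter measured as activity read-out. Three replicate plates per compound. DMSO-only control included for each organism. Ampicillin, chloramphenicol and cloxacillin used at 2 mg/mL as reference drugs.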
Background: In agar diffusion tests the substance spreads into inoculated agar from a disc or well.

For another assay, the system named is Pseudomonas aeruginosa. Nature of the assay: Antibacterial activity against Pseudomonas aeruginosa at 2 mg/ml after 24 hrs by agar diffusion method. To be noted: read-out: DIZ. The gist of the method:
as §1

A further assay deals with Alternaria solani. Nature of the assay: Antifungal activity against Alternaria solani at 2 mg/ml after 7 days by agar diffusion method. The settings on record: 168 h, read-out: DIZ. In a few lines: (§2)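 Fungi tested on potato dextrose agar, incubated seven days; diameter of inhibition zone recorded as activity measure. Three plates per compound as replicates. DMSO without test compound served as control for each organism. Reference drugs (ampicillin, chloramphenicol, cloxacillin) used at 2 mg/mL.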

The next assay concerns Fusarium solani. Briefly: Antifungal activity against Fusarium solani at 2 mg/ml after 7 days by agar diffusion method. To be noted: 168 h, read-out: DIZ. The gist of the method:
as §2

On to `Nc1n[nH]cc1C(=O)Nc1ccc2c(c1)C(=O)c1ccccc1C2=O`, for which the zone of inhibition at 2000 µg/mL in assay [1] was 22 mm; in the assay with Pseudomonas aeruginosa it was 16 mm; in the assay with Alternaria solani, 17 mm; with Fusarium solani it was 16 mm.

On to `Cc1cc(C)n2nc(Nc3ccccc3)c(C(=O)Nc3ccc4c(c3)C(=O)c3ccccc3C4=O)c2n1`, for which the zone of inhibition at 2000 µg/mL was found to be 20 mm in assay [1], 17 mm with Pseudomonas aeruginosa, 14 mm in the assay with Alternaria solani and 13 mm with Fusarium solani.

Turning to `Cc1onc(-c2ccccc2Cl)c1C(=O)N[C@@H]1C(=O)N2[C@@H]1SC(C)(C)[C@@H]2C(=O)O` [CLOXACILLIN], the zone of inhibition at 2000 µg/mL in assay [1] is 22 mm; in the assay on Pseudomonas aeruginosa, 30 mm; with Alternaria solani, 20 mm; in the assay on Fusarium solani, 22 mm.

As to `Cc1cc(C)c2c(n1)nn1c(N)c(C(=O)Nc3ccc4c(c3)C(=O)c3ccccc3C4=O)nnc21`, the zone of inhibition at 2000 µg/mL stood at 14 mm in assay [1], 21 mm in the assay on Pseudomonas aeruginosa, 19 mm in the assay with Alternaria solani and 17 mm with Fusarium solani.

As for `Cc1nn(-c2ccccc2)c2c1cnc1c(C(=O)Nc3ccc4c(c3)C(=O)c3ccccc3C4=O)c(Nc3ccccc3)nn12`, the zone of inhibition at 2000 µg/mL in assay [1] was 17 mm; in the assay with Pseudomonas aeruginosa, 19 mm; with Fusarium solani, 14 mm.

Take `COc1ccc(-c2ccnc3c(C(=O)Nc4ccc5c(c4)C(=O)c4ccccc4C5=O)c(Nc4ccccc4)nn23)cc1`: the zone of inhibition at 2000 µg/mL worked out at 21 mm in assay [1], 20 mm with Pseudomonas aeruginosa, 17 mm in the assay on Alternaria solani and 15 mm in the assay with Fusarium solani.

On to `Cc1cc(C)c2c(N/N=C(/C#N)C(=O)Nc3ccc4c(c3)C(=O)c3ccccc3C4=O)n[nH]c2n1`, for which the zone of inhibition at 2000 µg/mL in assay [1] is 19 mm; in the assay on Pseudomonas aeruginosa, 27 mm; in the assay on Alternaria solani it was 18 mm; in the assay on Fusarium solani it was 13 mm.

On to `Nc1n[nH]c(Nc2ccccc2)c1C(=O)Nc1ccc2c(c1)C(=O)c1ccccc1C2=O`, for which the zone of inhibition at 2000 µg/mL was found to be 11 mm in assay [1], 14 mm in the assay on Pseudomonas aeruginosa, 14 mm in the assay on Alternaria solani and 16 mm in the assay with Fusarium solani.

Consider `CS/C(Nc1ccccc1)=C(\C#N)C(=O)Nc1ccc2c(c1)C(=O)c1ccccc1C2=O`, for which the zone of inhibition at 2000 µg/mL was determined as 12 mm in assay [1], 13 mm with Pseudomonas aeruginosa and 12 mm in the assay on Alternaria solani.

For the compound `Cc1c(N/C(Nc2ccccc2)=C(\C#N)C(=O)Nc2ccc3c(c2)C(=O)c2ccccc2C3=O)c(=O)n(-c2ccccc2)n1C`, the zone of inhibition at 2000 µg/mL in assay [1] was 24 mm; in the assay on Pseudomonas aeruginosa, 22 mm; with Alternaria solani, 21 mm; in the assay on Fusarium solani it was 16 mm.

As to `CN(C)/C=C(\C#N)C(=O)Nc1ccc2c(c1)C(=O)c1ccccc1C2=O`, the zone of inhibition at 2000 µg/mL came to 14 mm with Pseudomonas aeruginosa and 12 mm in the assay with Fusarium solani.

Regarding `CC1(C)S[C@@H]2[C@H](NC(=O)[C@H](N)c3ccccc3)C(=O)N2[C@H]1C(=O)O` [AMPICILLIN], the zone of inhibition at 2000 µg/mL was determined as 19 mm in assay [1], 21 mm in the assay with Pseudomonas aeruginosa, 19 mm in the assay with Alternaria solani and 17 mm in the assay with Fusarium solani.

In the case of `O=C(N[C@H](CO)[C@H](O)c1ccc([N+](=O)[O-])cc1)C(Cl)Cl` [CHLORAMPHENICOL], the zone of inhibition at 2000 µg/mL was determined as 27 mm in assay [1], 24 mm with Pseudomonas aeruginosa, 18 mm with Alternaria solani and 17 mm in the assay on Fusarium solani.

As for `O=C1c2ccccc2C(=O)c2cc(-n3cnc4n[nH]c(Nc5ccccc5)c4c3=O)ccc21`, the figures for the zone of inhibition at 2000 µg/mL (in assay [1]; with Pseudomonas aeruginosa; with Alternaria solani) were 15 mm, 20 mm and 11 mm, respectively.

`O=C1c2ccccc2C(=O)c2cc(NC(=O)c3c(Nc4ccccc4)nn4c5c(cnc34)CCc3ccccc3-5)ccc21`: the zone of inhibition at 2000 µg/mL in assay [1] came to 25 mm; with Pseudomonas aeruginosa, 20 mm; in the assay with Alternaria solani, 22 mm; in the assay on Fusarium solani it was 14 mm.

`Cc1ccc(C)n1-c1n[nH]c(Nc2ccccc2)c1C(=O)Nc1ccc2c(c1)C(=O)c1ccccc1C2=O`: the zone of inhibition at 2000 µg/mL in assay [1] is 19 mm; in the assay with Pseudomonas aeruginosa it was 16 mm.
